# TAAR1 antagonist – human TAAR1 antagonism. Q96RJ0. CHO RD-HGA16 TAAR1, Fluo-8 calcium fluorescence, antagonist. inhibition, % at 3 µM. 360,000 tested, 1.5% active. AID 624466;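 active = inhibition above a per-plate cutoff, the mean inhibition of test compounds on that plate plus 3 SD, cut at about 49% in these data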
#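 System: CHO RD-HGA16 cells bearing hTAAR1. Reagent: EC80 β-phenethylamine stimulus. Schedule: seeding 17-24 h prior, 75-min 37 °C, 30-min RT dye loading. Signal: Fluo-8 intracellular calcium dye fluorescence, real-time kinetic reads. Read-out: % inhibition from peak post-agonist over basal fluorescence ratio. Benchmarks: vehicle wells and EC80 agonist wells. Replicates: n of 1.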
# OX1R antag-1 – human HCRTR1 antagonism; O43613; CHO/OX1R cells, Fluo-8 calcium fluorescence, orexin A; inhibition, % at 5 µM; 330,000 tested, 0.43% active; AID 434989;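 active = inhibition above its plate's threshold, mean inhibition of all tested compounds on the plate plus 3 SD, cut at about 37% in these data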
# Target sequence (O43613 whole entry, looked up): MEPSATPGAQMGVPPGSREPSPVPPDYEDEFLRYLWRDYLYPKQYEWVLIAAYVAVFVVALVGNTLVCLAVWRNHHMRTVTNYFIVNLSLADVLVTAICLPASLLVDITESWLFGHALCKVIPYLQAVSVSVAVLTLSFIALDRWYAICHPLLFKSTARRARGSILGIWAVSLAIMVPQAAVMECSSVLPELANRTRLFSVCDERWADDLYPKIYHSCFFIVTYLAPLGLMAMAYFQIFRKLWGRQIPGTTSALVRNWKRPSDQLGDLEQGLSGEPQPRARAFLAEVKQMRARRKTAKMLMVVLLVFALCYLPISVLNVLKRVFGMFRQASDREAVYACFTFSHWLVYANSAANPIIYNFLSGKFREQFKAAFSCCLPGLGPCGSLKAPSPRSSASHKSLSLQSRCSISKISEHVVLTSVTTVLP
# TAAR1 agonist – agonists of human TAAR1 | AID 624467 | 360,000 tested, 0.99% active | CHO RD-HGA16 TAAR1, Fluo-8 calcium fluorescence; vehicle wells 0%, saturating PEA agonist 100% | Q96RJ0 | activation, % at 3 µM;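 active = activation above the mean activation of all test compounds in the run plus 3 SD, cut at about 38% in these data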
#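 System: CHO-derived RD-HGA16 cells with stable Gα16 and human TAAR1. Times: 17-24 h plating, Fluo-8 75 min 37 °C, 30 min RT. Measured by: calcium-sensitive Fluo-8 signal, excitation 470-495, emission 515-575 nm. Read-out basis: % activation relative to PEA EC100 response. Control set: DMSO and PEA EC100. Repeats: no replicates (n 1).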
# CHO parental Ca – counter-screen for OX1R antagonists: effect in parental CHO cells; parental CHO-K1, ATP-induced calcium, Fluo-8 fluorescence; inhibition, % at 5.6 µM; 330,000 tested, 0.63% active; AID 463079;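 active = inhibition above that plate's mean sample inhibition plus 3 SD, cut at about 26% in these data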
#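 Material – parental CHO cells · Reagent – ATP stimulus · Compound – single nominal dose of 5.6 µM per compound · Detection – Fluo-8 fluorescence · Read-out basis – percent inhibition of calcium signal · Controls – ATP-challenged DMSO wells low, unchallenged DMSO wells high · Repeats – no replicates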
# OX1R antag-2 – blocks the human orexin 1 receptor; O43613; OX1R-expressing cells, FRET antagonist read-out; inhibition, % at 6.6 µM; 330,000 tested, 1.8% active; AID 485270; in the data active = inhibition mostly above about 38%, no sharp cut-off; inactive = mostly below about 40%
# NTR1 ag – NTR1 (human) agonism; P30989; AID 493036; 330,000 tested, 0.17% active; activation, % at 20 µM; NTR1-U2OS beta-arrestin-GFP spot imaging, agonist mode;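 active = activation at or above 40% of the spot to cytoplasm intensity ratio, with at least 20 cells analyzed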
# Hits are given with their value; – = inactive; · = no result given. A selection: hits, their analogues and other compounds. The true share with any hit is near 4%.
SMILES,TAAR1 antagonist,OX1R antag-1,TAAR1 agonist,CHO parental Ca,OX1R antag-2,NTR1 ag
COC(=O)[C@]12C[C@H](CC(=O)NCCCCc3ccccc3)C(=O)N(Cc3ccc4c(c3)OCO4)C1=C[C@H](COCc1ccccc1)O[C@@H]2C,–,·,–,·,·,·
Cc1ccc(S(=O)(=O)N2C(c3cccc(Cl)c3)CC=C(C(=O)O)C2c2cccc(Cl)c2)cc1 (stereo not given),–,·,–,·,·,·
Cc1cccn2c(=O)c3cc(C(=O)NCC4CCCO4)c(=N)n(C4CCCCC4)c3nc12 (stereo not given),–,–,–,–,44,–
O=C(Cn1nnc(-c2ccccc2)n1)Nc1ccc2c(c1)OCO2,–,–,42,–,–,–
Cc1nc2nc(C)c(CCC(=O)NC(C)c3ccc4c(c3)OCCO4)c(C)n2n1 (stereo not given),–,–,–,–,–,–
COc1cc(OC)cc(C(=O)Nc2nc(CC(=O)NCc3ccccc3OC)cs2)c1,56,–,–,–,–,–
CCCCCCC12Cc3cc(OC)c(OC)cc3C(O1)c1c(cc(C)oc1=O)O2 (stereo not given),–,·,–,·,·,·
CCOc1ccc(Nc2nc(Cc3nnc(SCC(=O)c4ccc(C)c(C)c4)o3)cs2)cc1,–,–,–,29,–,–
CN(C)c1ccc(C=C2SC(=S)N(Cc3ccco3)C2=O)cc1,53,·,44,·,·,·
Cc1cccc(N(CC(=O)NCc2ccco2)C(=O)CCC(=O)Nc2ccccn2)c1C,–,–,–,–,–,–
Cc1cc(C)cc(NC(=O)c2ccc(CSc3nnnn3C)cc2)c1,66,–,–,–,49,–
Cc1csc(=O)n1CCC(=O)OCc1nnc(-c2ccc([N+](=O)[O-])cc2)o1,–,–,–,–,50,–
CC(=O)NNC(=S)NC(=O)c1cccc([N+](=O)[O-])c1,–,–,–,–,–,–
O=C(NCCN1C(=O)S/C(=C\c2ccccc2F)C1=O)C1CC(=O)N(Cc2ccccc2)C1 (stereo not given),54.3,–,–,–,–,–
Cc1ccc(S(=O)(=O)N(C)c2ccc(OC(=O)COc3ccccc3)cc2)cc1,–,–,–,–,–,–
O=C(c1cccc(S(=O)(=O)Nc2ccccc2F)c1)N1CCN(c2ccccc2F)CC1,–,–,–,–,–,–
CC(C)C(=O)Nc1ccc(C(=O)NNC(=S)NC(=O)c2cccs2)cc1,–,–,–,–,–,–
Cc1nc2ccc3[nH]snc3c2n1,–,–,–,–,51.9,–
COc1ccc(C(CNC(=O)c2ccc(-c3ccccc3Cl)o2)N2CCCC2)cc1 (stereo not given),–,·,41.8,·,·,·
N#C/C(=C\c1ccc(N2CCOCC2)o1)C(=O)NC1CCCCC1,–,–,–,–,–,–
COc1ccccc1C1=CC(=O)C[C@H](c2ccc(Cl)cc2)C1,49.8,–,–,–,–,–
C=CCNC(=S)N(C)[C@H]1C[C@H]2c3cc(-c4ccccc4C)ccc3CCN2C[C@H]1[C@H](C)O,–,·,–,·,·,·
COc1ccc(CN2c3ccccc3C(=O)CS2(=O)=O)cc1OC,–,·,–,·,·,·
O=C(Nc1ccc(Cl)c([N+](=O)[O-])c1)C(Sc1ccccc1)c1ccccc1 (stereo not given),57,–,–,–,–,–
O=C1c2ccccc2C(=O)N1Cc1cc(-c2ccc(Cl)cc2)no1,49.3,–,–,–,–,–
COC(=O)c1ccc(NC(=O)Nc2cccc(F)c2)cc1,–,–,39,–,–,–
CCCn1c(O)c(N=NC(=O)c2ccco2)c2ccccc21,–,–,–,–,–,–
COc1ccc(-c2csc(NC(=O)[C@H](C)N3C(=O)C4CC=CCC4C3=O)n2)cc1OC (stereo not given in full),–,–,–,–,–,–
Cc1ccc2c(c1)-c1c(cnn1CC(=O)NC(C)CCc1ccco1)CO2 (stereo not given),–,–,–,–,–,–
COc1ccccc1Nc1ccc([N+](=O)[O-])cc1N,–,–,–,–,–,–
